Results published in article PMC2765218 (Nature biotechnology, 2009).

Tested on: mutant HTT
Assay type: cell-based, human
Conditions: GM04281 cells
Outline: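 GM04281 fibroblasts (heterozygous for mutant HTT) were grown in MEM with 10% heat-inactivated FBS and plated 2 days before treatment. PNA-peptide conjugate stocks were heated 65 °C for 5 min, then added in OptiMEM; medium was replaced after 24 h and cells were harvested about 4 days later. BCA-normalised lysates ran on 5% Tris-acetate SDS-PAGE (ice bath) to separate wild-type and mutant HTT. Anti-HTT immunoblot with β-actin loading control; densitometry gave % inhibition versus control from triplicate experiments. Dose-response fit: y=100(1−x^m/(n^m+x^m)).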

K-GGCGGCTGTTGCTGCTGCT-K8 [3J/HTT]
selectivity (wild-type IC50/mutant IC50), HTT: 5 fold
